The nature of series [1]: Inhibition of amyloid beta (1-40) beta-sheet transition assessed as decrease in beta-sheet level after 7 days by CD spectroscopic analysis relative to control. The essentials: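 Aβ1-40 (50 µM) in PBS with 10% ethanol, alone or with compound (10 or 50 µM), incubated at 37 °C without agitation. CD spectra 195–250 nm were recorded at room temperature in a 0.1 cm cell, with buffer/ethanol or inhibitor blank baseline subtracted. Absolute ellipticity at 215 nm was followed over time and expressed relative to the control plateau.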

The nature of series [2]: Inhibition of HFIP-induced amyloid beta (1-40) aggregation after 2 hrs by thioflavin T fluorescence method. The essentials:
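Pre-monomerized Aβ1-40 (HFIP-dissolved, lyophilized) at 30 µM in PBS (0.01 M, NaCl 0.1 M, pH 7.4) with 2% HFIP and 10% DMSO, coincubated with compound in triplicate at 25 °C for 2 h. Sample mixed with 25 µM ThT in 0.025 M phosphate pH 6.0; excitation 440 nm, emission 485 nm. Peptide-free blanks subtracted; % inhibition versus control. Primary screen at 100 µM. IC50 from 5–7 concentrations (200–0.01 µM) tested in duplicate, three independent experiments.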

For series [3], the target named is Acetylcholinesterase (Electrophorus electricus) (UniProt O42275). Kind of series: Inhibition of electric eel AChE using acetylthiocholine iodide as substrate at 10 uM after 20 mins by Ellman's method. On the technique in general: DTNB colorimetry detects thiols as they appear.
Acetylcholinesterase (Electrophorus electricus), sequence (O42275 24-633 limits assumed): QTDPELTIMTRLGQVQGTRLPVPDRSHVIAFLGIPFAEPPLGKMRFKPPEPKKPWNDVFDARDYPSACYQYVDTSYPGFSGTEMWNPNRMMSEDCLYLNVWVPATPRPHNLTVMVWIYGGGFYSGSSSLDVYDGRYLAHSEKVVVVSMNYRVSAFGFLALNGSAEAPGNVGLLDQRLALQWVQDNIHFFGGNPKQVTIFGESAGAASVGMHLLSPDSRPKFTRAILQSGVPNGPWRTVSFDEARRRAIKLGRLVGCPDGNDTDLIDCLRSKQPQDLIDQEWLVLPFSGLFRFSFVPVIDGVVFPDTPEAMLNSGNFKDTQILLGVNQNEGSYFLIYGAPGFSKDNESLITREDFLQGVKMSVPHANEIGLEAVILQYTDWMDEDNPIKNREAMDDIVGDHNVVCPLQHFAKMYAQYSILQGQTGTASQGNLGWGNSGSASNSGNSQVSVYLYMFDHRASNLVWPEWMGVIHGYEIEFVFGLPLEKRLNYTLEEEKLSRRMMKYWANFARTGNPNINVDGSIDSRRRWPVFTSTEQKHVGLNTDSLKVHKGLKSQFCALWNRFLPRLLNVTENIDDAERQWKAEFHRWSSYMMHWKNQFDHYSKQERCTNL
The target of series [4] is Cholinesterase (Equus caballus) (UniProt P81908). Kind of series: Inhibition of equine serum BChE using butyrylthiocholine iodide as substrate at 10 uM after 20 mins by Ellman's method.
Cholinesterase (Equus caballus), sequence (P81908 whole entry): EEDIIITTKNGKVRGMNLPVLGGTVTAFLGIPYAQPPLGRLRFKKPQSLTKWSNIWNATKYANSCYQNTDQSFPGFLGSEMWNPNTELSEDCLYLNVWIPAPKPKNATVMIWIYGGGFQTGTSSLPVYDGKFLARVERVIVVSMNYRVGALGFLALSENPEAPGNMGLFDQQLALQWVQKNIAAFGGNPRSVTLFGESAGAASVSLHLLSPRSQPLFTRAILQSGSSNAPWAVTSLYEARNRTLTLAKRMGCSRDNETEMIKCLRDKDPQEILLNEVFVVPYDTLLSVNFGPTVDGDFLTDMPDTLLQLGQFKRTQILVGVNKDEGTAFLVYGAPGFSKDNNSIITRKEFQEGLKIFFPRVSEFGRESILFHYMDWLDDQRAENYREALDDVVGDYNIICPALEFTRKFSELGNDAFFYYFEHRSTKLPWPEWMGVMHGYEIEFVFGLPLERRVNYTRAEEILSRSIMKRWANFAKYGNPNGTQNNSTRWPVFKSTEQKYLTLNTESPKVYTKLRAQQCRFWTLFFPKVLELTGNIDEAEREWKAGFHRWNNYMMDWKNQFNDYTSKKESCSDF
A short description of series [5]: Aqueous solubility of the compound in PBS buffer. The format is physicochemical. The essentials: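 Preliminary solubility in the incubation medium (PBS with up to 10% ethanol cosolvent) measured by UV spectroscopy; used to set the maximum soluble test concentration.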
Series [6] can be described thus: Inhibition of amyloid beta (1-40) fibrillation assessed as extended fibrillar weft formation at 50 uM after 7 days by TEM analysis. Put shortly:
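Aβ1-40 (50 µM) in PBS/10% ethanol, with compound at 10 or 50 µM, incubated at 37 °C for up to 10 days. Aliquots taken at 7 days were applied to carbon-coated grids and negatively stained with 2% w/v uranyl acetate. Imaged by TEM at 60 kV and 39 000-fold magnification, compared with self-aggregating control.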

Series [7] can be described thus: Inhibition of amyloid beta (1-42) aggregation at 100 uM measured at 8 hrs and 24 hrs by thioflavin T fluorescence method. Put shortly:
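Aβ1-42 (30 µM) in PBS/10% DMSO at 37 °C, alone or with compound at 100 µM. ThT fluorescence (ex 440, em 485 nm) read at 8 h and 24 h, reported in arbitrary units; mean ± SEM of three independent experiments.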

The values that follow come from ChEMBL document CHEMBL2150999, “Design, synthesis and biological evaluation of benzo[e][1,2,4]triazin-7(1H)-one and [1,2,4]-triazino[5,6,1-jk]carbazol-6-one derivatives as dual inhibitors of beta-amyloid aggregation and acetyl/butyryl cholinesterase” (Eur J Med Chem, 2012).

Each structure is given as a SMILES string. pIC50: −log10 of the molar value. In brackets after ≈: the same amount, converted by molar mass. Activity calls are given as the source filed them. The calls are words filed in the database; no cut-off is given here.

A word on the inhibition: it is the share of the control response that was lost under treatment. What is called pIC50 is the negative decadic logarithm of the IC50, by convention in mol/L. A lower pIC50 goes with a high IC50. Usually solubility stands for the concentration that dissolves in the medium under given conditions. Low readings indicate little dissolved substance, high ones much dissolved substance. On to `O=c1ccc2nc(-c3ccccc3)nn3c4ccccc4c1c23`, for which, in series [1], the inhibition entry was “inactive”. Further, the negative logarithm of the IC50 (pIC50) in series [2] was 5.21. In addition, the inhibition in series [3] worked out at 46%; in series [4] it was 59%. This molecule also came in with a solubility in series [5] of 50 µM (≈ 14.9 µg/mL). Moreover, the inhibition result in series [6] and in series [7] was “Active” throughout.
